Experiments:
[1] = tested on: Rattus norvegicus; test: Drug level in male Sprague-Dawley rat plasma treated with [14C]lixivaptan at 10 mg/kg, po administered as single dose via gavage measured after 8 hrs by liquid scintillation counting; assay type: ADME, organism-based; design: dose 10 mg/kg, dosed compound name [14C]lixivaptan, route oral; details: in vivo
Method in brief: (§1)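 Single oral gavage of [14C]drug (10 mg/kg, 10 ml/kg) as suspension in deionized water with pluronic F68, ~29.8 µCi/mg; SD rats fasted 18 h, fed 4 h post-dose. Blood by cardiac puncture under isoflurane, 3 rats/time/gender, into K2EDTA at 1, 8, 24 h; plasma extracted twice with 2 vol acetonitrile, radio-HPLC on C18 with flow radioactivity detection, expressed as % plasma radioactivity.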

[2] = tested on: Canis familiaris; test: Drug level in beagle dog plasma treated with [14C]lixivaptan at 10 mg/kg, po administered as single dose measured after 2 hrs by liquid scintillation counting; assay type: ADME, organism-based, Canis lupus familiaris; design: dose 10 mg/kg, dosed compound name [14C]lixivaptan, route oral; details: in vivo
Method in brief: (§2)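 Four male beagles fasted 18 h were gavaged once with [14C]lixivaptan at 10 mg/kg (2 ml/kg). The 5.0 mg/ml suspension was in deionized water with pluronic F68 (1.04 µCi/mg). Jugular K2EDTA plasma was taken at 2, 8 and 24 h and extracted twice with 2 volumes of acetonitrile. Profiling used C18 radio-HPLC (ammonium formate/acetonitrile gradient) with on-line flow scintillation detection. Each peak is reported as percent of plasma radioactivity.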

[3] = tested on: Rattus norvegicus; test: Drug level in female Sprague-Dawley rat plasma treated with [14C]lixivaptan at 10 mg/kg, po administered as single dose via gavage measured after 24 hrs by liquid scintillation counting; assay type: ADME, organism-based; design: dose 10 mg/kg, dosed compound name [14C]lixivaptan, route oral; details: in vivo
Method in brief: (§3)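 Sprague-Dawley rats (9/gender) were fasted 18 h and gavaged once with [14C]lixivaptan at 10 mg/kg (10 ml/kg), about 29.8 µCi/mg, suspended in deionized water with pluronic F68. Plasma came by cardiac puncture under isoflurane at 1, 8 and 24 h (3/gender/time) and was extracted twice with 2 volumes of acetonitrile. C18 radio-HPLC with a flow scintillation detector gave percent of plasma radioactivity per peak.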

[4] = tested on: Homo sapiens; test: AUC in human treated with [14C]lixivaptan at 100 mg, po qd for 7 days; assay type: ADME, organism-based, Plasma; design: dosed compound name [14C]lixivaptan; details: in vivo, 168 h
[5] = tested on: Rattus norvegicus; test: AUC (0 to 24 hrs) in female Sprague-Dawley rat treated with [14C]lixivaptan at 10 mg/kg, po administered as single dose via gavage; assay type: ADME, organism-based, Plasma; design: time < 24 hr, dose 10 mg/kg, dosed compound name [14C]lixivaptan, route oral; details: in vivo; method in brief: as §3
[6] = tested on: Rattus norvegicus; test: Toxicity in female Sprague-Dawley rat treated with [14C]lixivaptan at 10 mg/kg, po administered as single dose via gavage; assay type: organism-based; design: dose 10 mg/kg, dosed compound name [14C]lixivaptan, route oral; details: in vivo
[7] = tested on: Rattus norvegicus; test: Toxicity in male Sprague-Dawley rat treated with [14C]lixivaptan at 10 mg/kg, po administered as single dose via gavage; assay type: organism-based; design: dose 10 mg/kg, dosed compound name [14C]lixivaptan, route oral; details: in vivo
[8] = tested on: Homo sapiens; test: AUC (0 to 24 hrs) in human treated with [14C]lixivaptan at 100 mg, po administered as single dose; assay type: ADME, organism-based, Plasma; design: time < 24 hr, dose 100 mg, route oral, dosed compound name [14C]lixivaptan; details: in vivo
Method in brief: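 Healthy young men fasted 10 h and took one oral dose of [14C]lixivaptan, 100 mg (200 µCi) as two capsules with water, eating 4 h later. Plasma from each subject at 0.5, 2, 4, 8, 12, 24 and 36 h was acetonitrile-extracted and profiled by C18 radio-HPLC (formic acid/acetonitrile gradient) with flow detection. Component concentrations were % of radioactivity × total plasma radioactivity, giving AUC0-24 in ng-equiv.h/ml.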

[9] = tested on: Homo sapiens; test: Drug level in human plasma treated with [14C]lixivaptan at 100 mg, po administered as single dose measured after 24 hrs by liquid scintillation counting; assay type: ADME, organism-based; design: dosed compound name [14C]lixivaptan; details: in vivo
Method in brief: (§4)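 Healthy male volunteers fasted ≥10 h, given single oral 100 mg (200 µCi) [14C]drug as two 50-mg capsules with 250 ml water. Plasma (from ~50 ml blood) at 0.5, 2, 4, 8, 12, 24, 36 h, profiled per subject. Acetonitrile extraction, C18 radio-HPLC with 0.2% formic acid acetonitrile/water gradient, on-line radioactivity detection as % plasma radioactivity; ng-equiv/ml from % × total radioactivity.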

[10] = tested on: Rattus norvegicus; test: Drug level in male Sprague-Dawley rat plasma treated with [14C]lixivaptan at 10 mg/kg, po administered as single dose via gavage measured after 1 hr by liquid scintillation counting; assay type: ADME, organism-based; design: dose 10 mg/kg, dosed compound name [14C]lixivaptan, route oral; details: in vivo; method in brief: as §1
[11] = Retention time of the compound by HPLC analysis; assay type: physicochemical; design: dosed compound name [14C]lixivaptan
[12] = tested on: Rattus norvegicus; test: Drug level in female Sprague-Dawley rat plasma treated with [14C]lixivaptan at 10 mg/kg, po administered as single dose via gavage measured after 8 hrs by liquid scintillation counting; assay type: ADME, organism-based; design: dose 10 mg/kg, dosed compound name [14C]lixivaptan, route oral; details: in vivo; method in brief: as §1
[13] = tested on: Rattus norvegicus; test: AUC (0 to 24 hrs) in male Sprague-Dawley rat treated with [14C]lixivaptan at 10 mg/kg, po administered as single dose via gavage; assay type: ADME, organism-based, Plasma; design: time < 24 hr, dose 10 mg/kg, dosed compound name [14C]lixivaptan, route oral; details: in vivo; method in brief: as §3
[14] = tested on: Canis familiaris; test: Drug level in beagle dog plasma treated with [14C]lixivaptan at 10 mg/kg, po administered as single dose measured after 24 hrs by liquid scintillation counting; assay type: ADME, organism-based, Canis lupus familiaris; design: dose 10 mg/kg, dosed compound name [14C]lixivaptan, route oral; details: in vivo; method in brief: as §2
[15] = tested on: Homo sapiens; test: Drug level in human plasma treated with [14C]lixivaptan at 100 mg, po administered as single dose measured after 4 hrs by liquid scintillation counting; assay type: ADME, organism-based; design: dosed compound name [14C]lixivaptan; details: in vivo; method in brief: as §4
[16] = tested on: Homo sapiens; test: Drug level in human plasma treated with [14C]lixivaptan at 100 mg, po administered as single dose measured after 12 hrs by liquid scintillation counting; assay type: ADME, organism-based; design: dosed compound name [14C]lixivaptan; details: in vivo; method in brief: as §4
[17] = tested on: Canis familiaris; test: AUC (0 to 24 hrs) in beagle dog treated with [14C]lixivaptan at 10 mg/kg, po administered as single dose; assay type: ADME, organism-based, Canis lupus familiaris, Plasma; design: time < 24 hr, dose 10 mg/kg, dosed compound name [14C]lixivaptan, route oral; details: in vivo
[18] = tested on: Homo sapiens; test: Drug concentration at steady state in human treated with [14C]lixivaptan at 100 mg, po qd for 7 days by LC/MS/MS analysis; assay type: ADME, organism-based; design: dosed compound name Lixivaptan; details: in vivo, 168 h
Method in brief: (§5)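 Phase 1 human study with lixivaptan 100 mg orally once daily and blood taken on the final day. Parent and two abundant metabolites were quantified in plasma with a validated LC-MS/MS assay.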

[19] = tested on: Rattus norvegicus; test: Drug level in female Sprague-Dawley rat plasma treated with [14C]lixivaptan at 10 mg/kg, po administered as single dose via gavage measured after 1 hr by liquid scintillation counting; assay type: ADME, organism-based; design: dose 10 mg/kg, dosed compound name [14C]lixivaptan, route oral; details: in vivo; method in brief: as §3
[20] = tested on: Canis familiaris; test: Toxicity in beagle dog treated with [14C]lixivaptan at 10 mg/kg, po administered as single dose via gavage; assay type: organism-based, Canis lupus familiaris; design: dose 10 mg/kg, dosed compound name [14C]lixivaptan, route oral; details: in vivo
[21] = tested on: Homo sapiens; test: Drug level in human plasma treated with [14C]lixivaptan at 100 mg, po administered as single dose measured after 2 hrs by liquid scintillation counting; assay type: ADME, organism-based; design: dosed compound name [14C]lixivaptan; details: in vivo; method in brief: as §4
[22] = tested on: Homo sapiens; test: Drug level in human plasma treated with [14C]lixivaptan at 100 mg, po administered as single dose measured after 8 hrs by liquid scintillation counting; assay type: ADME, organism-based; design: dosed compound name [14C]lixivaptan; details: in vivo; method in brief: as §4
[23] = tested on: Homo sapiens; test: AUC at steady state in human treated with [14C]lixivaptan at 100 mg, po qd for 7 days by LC/MS/MS analysis; assay type: ADME, organism-based, Plasma; design: dosed compound name Lixivaptan; details: in vivo, 168 h; method in brief: as §5
[24] = tested on: Homo sapiens; test: Drug level in human plasma treated with [14C]lixivaptan at 100 mg, po administered as single dose measured after 36 hrs by liquid scintillation counting; assay type: ADME, organism-based; design: dosed compound name [14C]lixivaptan; details: in vivo; method in brief: as §4
[25] = tested on: Homo sapiens; test: Drug level in human plasma treated with [14C]lixivaptan at 100 mg, po administered as single dose measured after 0.5 hrs by liquid scintillation counting; assay type: ADME, organism-based; design: dosed compound name [14C]lixivaptan; details: in vivo; method in brief: as §4
[26] = tested on: Rattus norvegicus; test: Drug level in male Sprague-Dawley rat plasma treated with [14C]lixivaptan at 10 mg/kg, po administered as single dose via gavage measured after 24 hrs by liquid scintillation counting; assay type: ADME, organism-based; design: dose 10 mg/kg, dosed compound name [14C]lixivaptan, route oral; details: in vivo; method in brief: as §1
[27] = tested on: Homo sapiens; test: Cmax in human treated with [14C]lixivaptan at 100 mg, po qd for 7 days; assay type: ADME, organism-based; design: dose 100 mg, route oral, dosed compound name [14C]lixivaptan; details: in vivo, 168 h
[28] = tested on: Canis familiaris; test: Drug level in beagle dog plasma treated with [14C]lixivaptan at 10 mg/kg, po administered as single dose measured after 8 hrs by liquid scintillation counting; assay type: ADME, organism-based, Canis lupus familiaris; design: dose 10 mg/kg, dosed compound name [14C]lixivaptan, route oral; details: in vivo; method in brief: as §2

## Cc1ccc(F)cc1C(=O)Nc1ccc(C(=O)Nc2ccccc2C(=O)O)c(Cl)c1
[1]
  Compound recovery: 73.9%
[2]
  Compound recovery: 15.3%
[3]
  Compound recovery: 97.4%
[4]
  AUC: 5180 ng·h/mL
[5]
  AUC: 11100 ng.Eq.hr/ml
[6]
  Activity: Non-toxic
[7]
  Activity: Non-toxic
[8]
  AUC: 5180 ng.Eq.hr/ml
[9]
  Compound recovery: 38.8%
[10]
  Compound recovery: 58.5%
[11]
  Retention_time: 24.5 min
[12]
  Compound recovery: 42.4%
[13]
  AUC: 32100 ng.Eq.hr/ml
[14]
  Compound recovery: 38.7%
[15]
  Compound recovery: 19.6%
[16]
  Compound recovery: 30.1%
[17]
  AUC: 22400 ng.Eq.hr/ml
[18]
  Css: 658 ng/mL
[19]
  Compound recovery: 9%
[20]
  Activity: Non-toxic
[21]
  Compound recovery: 12.6%
[22]
  Compound recovery: 28.4%
[23]
  AUCss: 6610 ng·h/mL
[24]
  Compound recovery: 35.2%
[25]
  Compound recovery: 1.5%
[26]
  Compound recovery: 67.8%
[27]
  Cmax: 278 ng/mL
[28]
  Compound recovery: 29.7%
